MT stabilizer: stabilizes microtubules in HeLa cells | HeLa tubulin immunostaining HCS, 24 h; share of cells brighter than vehicle mean+2SD | % tubulin-high responders, % at 10 µM | 200,000 compounds, 0.83% hits | AID 2205;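 active = plate Z-score above 3 for both tubulin-high and condensed-nucleus cell shares, with cell loss under 80%, at 10 µM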;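 note: anti alpha tubulin signal scored within the nucleus-defined area of each cell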
bCat nuc transl: modulators of beta-catenin nuclear translocation | HeLa beta-catenin nuclear translocation, immunofluorescence imaging | nuclear translocation activity, % at 5 µM | 190,000 compounds, 0.3% hits | AID 1665;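 active = nuclear translocation activity above 50% at 5 µM, with a well cell count of 50 or more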;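 note: per-cell ratio of nuclear to cytoplasmic median beta-catenin stain intensity; plate controls were DMSO negative control for no effect and GSK-3 inhibitor IX positive control for full effect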
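Assay system: human HeLa cells, native beta-catenin; doses: 5 µM primary, 0.02–20 µM confirmation; incubation: compound treatment 24 h, 37°C, 5% CO2; technique: fluorescence imaging of beta-catenin antibody stain plus DAPI; measure: % activation, nuclear-to-cytoplasmic median beta-catenin signal ratio per cell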
Lmaj promast: inhibitors of Leishmania major promastigote growth. Leishmania major promastigotes, resazurin fluorescence viability. inhibition, % at 10 µM. 200,000 compounds, 9% hits. AID 1063; in the data active = inhibition above about 50%;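 note: promastigotes grown with compound for 44 hours at 28 °C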
HSV replic up: increases HSV replication in cells; HSV replication augmentation in cells, fold increase; maximum fold increase; 220,000 compounds, 0.005% hits; in the data active = maximum fold increase above about 1.5; tested in PC3 cells
Dynein transport: blocks dynein driven cargo transport along microtubules; z-score, hits read low; 3617.4 mouse cells, GR-EGFP nuclear translocation imaging; test concentration mostly 20 µM; stimulated with dexamethasone, 1 µM; hits give low values; 220,000 compounds, 0.47% hits;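 active = plate z-score of nuclear minus cytoplasmic receptor signal below a set negative limit, without overly bright fluorescence or cell loss, cut at about -3.5 in these data, passing the limit was not always enough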;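 note: z-score of nuclear minus cytoplasmic ring GR-EGFP intensity difference per well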
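Buffer or medium: tet-free medium with charcoal-stripped serum / Also added: dexamethasone agonist, 1.0 µM final, for 30 min / Timing: induction 48 h, compound 1 h, agonist 30 min / Measured by: high-content fluorescence imaging after fixation / Read-out: nuclear-to-cytoplasmic GR-EGFP distribution per well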
Active calls of the source: *; i = inactive; . = no result shown. Shown are actives, neighbours in structure and some others; about 8.9% of the full set was active somewhere.

SMILES | MT stabilizer | bCat nuc transl | Lmaj promast | HSV replic up | Dynein transport
C[N+](C)(C)CCCCCCC(=O)/C=N/O | 4 | 0 | -5 | i | 0.048
COCCn1c(C)cc(C(=O)CSc2nc3ccccc3c(=O)n2Cc2ccco2)c1C | 3 | . | 78* | i | 0.14
COC(=O)Cn1c(=N)n(CCN2CCCCC2)c2ccccc21 | 5 | 1 | 3 | i | -0.73
O=C(c1ccc2ccccc2c1)N1CCN(c2ccc(O)cc2)CC1 | 2 | 2 | 90* | i | -1.2
CC(C)(C)c1csc(NC(=O)c2ccc(Cl)s2)n1 | 2 | -2 | 23 | i | -1
O=C(c1ccc(CN2CCc3ccccc3C2)cc1)N1CCCCC1 | 4 | -5 | 63* | i | -1.4
OCCNCCCOc1ccc(Cl)cc1Br | 1 | 0 | 87* | i | -0.64
Clc1ccc(C2=Nn3c(nnc3-c3n[nH]c4c3CCC4)SC2)cc1 | 32* | 4 | 58* | i | -0.31
O=C(/C=C\c1cccs1)c1c(O)ccc2ccc(=O)oc12 | 3 | 0 | 30 | i | 0.83
CCCOc1ccc(OCCN2CCCC(C)C2)cc1 (stereo unspecified) | 4 | 1 | 96* | i | -0.52
Cc1ccc2[nH]c(=O)c(CN(Cc3nnnn3C3CCCC3)C3CCCCC3)cc2c1 | 4 | -3 | 49 | i | -0.15
O=C1c2ccccc2C2=Nc3ccccc3SC(c3cccc(F)c3)C12 (stereo unspecified) | 16 | 0 | 89* | i | -0.084
CN1CCN(CCOC2Cc3ccccc3Sc3ccc(Cl)cc32)CC1 (stereo unspecified) | 3 | -2 | 66* | i | 0.19
CCOc1ccccc1NC(=O)c1cccc(S(=O)(=O)N(Cc2ccccc2)c2ccccc2OC)c1 | 3 | -2 | 86* | i | -0.083
COc1ccccc1/C=C/C(=O)c1ccccc1 | . | 3 | . | i | 0.49
COc1cccc2cc(C(C)N(CCCN3CCOCC3)C(=S)Nc3cc(C)cc(C)c3)oc12 (stereo unspecified) | 2 | 0 | 13 | i | 0.54
COc1ccc(CCNc2nc(-c3ccco3)cc(C(F)(F)F)n2)cc1OC | 4 | 0 | 10 | i | -1.2
Cc1ccc(N2C(=O)c3ccccc3C2Nc2cccnc2)nc1 (stereo unspecified) | 3 | -2 | 69* | i | -0.25
CC1CCN(C(=O)CCc2ccc(Oc3cc([N+](=O)[O-])cc([N+](=O)[O-])c3)cc2)CC1 | 2 | 0 | 99* | i | -0.43
CC1(C)Cc2c(sc(NC(=O)/C=C/C(=O)O)c2C#N)CO1 | . | 0 | . | i | 1.1
CCOc1ccc(C(=O)OCCCN(C)C)cc1 | 5 | -1 | -4 | . | -0.52
CNC(=S)N/N=C/c1c(Cl)cccc1Cl | 3 | . | -5 | i | 1.7
CCOC(=O)c1ccc2nc(Nc3nc4ccc(F)cc4s3)sc2c1 | 2 | 2 | 44 | i | -0.54
Cc1ccc(N(CC(=O)NCc2ccc(F)cc2)S(=O)(=O)c2cccs2)cc1 | 1 | -3 | 91* | i | -0.35
C[n+]1cc(-c2ccccc2)n2c1CCCCC2 | 2 | 3 | -4 | i | -0.57
SMILES | MT stabilizer | bCat nuc transl | Lmaj promast | HSV replic up | Dynein transport
Cc1cc(OCC(=O)N2CCOCC2)c(C(C)C)cc1Cl | 2 | . | 80* | i | -0.58
CN1CCN(CCCN2c3ccccc3Sc3ccc(C(F)(F)F)cc32)CC1 | 3 | -2 | 86* | i | 0.75
Fc1ccc(COc2cccc(CNCc3ccncc3)c2)cc1 | 3 | 2 | 96* | i | -0.31
Cc1ccc(-c2cccc(CN3CCN(C4CCN(C(C)C)CC4)C(CCO)C3)c2)o1 (stereo unspecified) | 3 | 1 | 52* | i | 1.9
O=C(COc1ccccc1O)NNc1ccccc1 | 3 | 6 | 74* | i | 0.24
C/C(=N\NC(=O)CC1N=C(Cc2ccccc2)NNC1=O)c1ccc(C)cc1 (stereo unspecified) | 31* | 0 | 7 | i | -0.29
COc1ccc(OC)c(NC(=O)c2cnc3ccccn3c2=O)c1 | 3 | . | 6 | . | 3.4
CC(=O)Nc1ccc(S(=O)(=O)NCC(=O)OCC(=O)NC23CC4CC(CC(C4)C2)C3)cc1 | 1 | -1 | 51* | i | -0.4
CC(C)c1cccc(C(C)C)c1NC(=O)Cn1c(=O)cnc2ccccc21 | 2 | -1 | 92* | i | 0.084
Cc1ccccc1CN1C[C@@H]2C[C@@H](c3cn[nH]c3-c3ccccc3)N3CCC[C@@]23C1=O | 4 | 3 | 20 | i | 1.7
Nc1nc(-c2cccnc2)nc(N2CCCCC2)n1 | 1 | 0 | -6 | i | -0.94
Cc1ccc(Cc2cc(-c3ccc(C)cc3)n[nH]c2=O)cc1 | . | 1 | . | i | 0.47
CCC(=O)Nc1nnc(-c2ccc(OC)cc2)o1 | 3 | -6 | 2 | i | 0.31
Cc1cc(C)cc(C(=O)NCC(=O)OCc2cc([N+](=O)[O-])cc3c2OCOC3)c1 | 4 | -1 | -2 | i | 1.6
COc1ccc(C(=O)NCc2ccc3c(c2)OCO3)cc1S(=O)(=O)NCc1ccc(Cl)cc1 | 2 | 0 | 61* | i | -0.31
O=C(Nc1ccccc1N1CCOCC1)c1cccc([N+](=O)[O-])c1 | 3 | 1 | -1 | i | -0.72
Cc1nnc(SCCn2c(N3CCCC(C)C3)nc3c2c(=O)[nH]c(=O)n3C)s1 (stereo unspecified) | 1 | -1 | 1 | i | -0.42
COc1cccc(-c2nn(C)c3sc(C(=O)NCc4ccc(C)cc4)cc23)c1 | 1 | . | 20 | i | 0.21
O=C(Cc1cn(Cc2cccc(Cl)c2)c2ccccc12)N1CCCC1 | 3 | -1 | 99* | i | 0.26
CCN(CC)CCOc1ccc(/C(=C(/Cl)c2ccccc2)c2ccccc2)cc1 | 3 | 27 | 100* | i | -0.8
O=C1/C(=C/c2cccnc2)Oc2cc(OS(=O)(=O)c3ccccc3)ccc21 | 2 | . | 57* | i | -0.021
Cc1cccc(Nc2nc(-c3ccncc3)cs2)c1 | 4 | -2 | 17 | i | -0.012
O=C(CN1CCN(CCOCCO)CC1)N1c2ccccc2Sc2ccc(Cl)cc21 | 2 | 0 | 19 | i | -0.44
CCOC(=O)CNC(=O)CSc1nnc(-c2ccccc2)c(-c2ccccc2)n1 | 2 | 0 | -3 | i | -0.66
COc1ccc(-n2cc(CNCc3cccnc3)c(-c3cccc(F)c3)n2)cc1 | 4 | -3 | 48 | i | -0.51
Cc1ccc(C#CC[N+]2(CC#Cc3ccc(C)cc3)CCCCC2)cc1 | 2 | -2 | 100* | i | -0.15
CCOC(=O)c1sc(NC(=O)C(CC)Sc2nc3ccccc3[nH]2)nc1C (stereo unspecified) | 3 | . | 54* | i | -1
